L major viab: Leishmania major promastigote growth inhibition, primary screen; 9% of 200,000 active; Leishmania major promastigotes, resazurin fluorescence viability; inhibition, % at 10 µM; in the data active means inhibition above about 50%;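 further: promastigotes grown with compound for 44 hours at 28 °C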
MDM2 E3 inh: MDM2-luciferase reporter signal enhancers, primary screen, MDM2 E3 ligase inhibitor project, cell-based, luminescence, 1536-well; cell-based MDM2 ubiquitination luciferase reporter, 2 h; 0 = plate control, 100 = twice control, blank-subtracted; signal enhancement, % at 5 µM; 0.11% of 210,000 active;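 active means signal enhancement of 30% or more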;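 further: luminescence tracks abundance of the self-degrading MDM2-luciferase fusion protein; higher signal means inhibition of MDM2 E3 ligase activity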
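Material: Stable MDM2–luciferase fusion reporter cells | Amount: 2000 cells seeded into each well | Dosing: One concentration, 5 µM, with 0.2% DMSO | Incubation: 4 h cell settling then 2 h compound exposure, 37 °C | Measured by: Luciferase luminescence | Read-out basis: % enhancement relative to plate controls after blank subtraction | Benchmarks: Control and blank well means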
S1P4 agonist: S1P4 receptor agonists, primary screen, cell-based; S1P4-expressing cell line, agonist reporter assay; activation, % at 4.98 µM; 0.35% of 220,000 active; in the data active means activation above about 11%;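 further: 0% = DMSO vehicle and 100% = reference agonist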
Target sequence (O95977 whole entry, looked up): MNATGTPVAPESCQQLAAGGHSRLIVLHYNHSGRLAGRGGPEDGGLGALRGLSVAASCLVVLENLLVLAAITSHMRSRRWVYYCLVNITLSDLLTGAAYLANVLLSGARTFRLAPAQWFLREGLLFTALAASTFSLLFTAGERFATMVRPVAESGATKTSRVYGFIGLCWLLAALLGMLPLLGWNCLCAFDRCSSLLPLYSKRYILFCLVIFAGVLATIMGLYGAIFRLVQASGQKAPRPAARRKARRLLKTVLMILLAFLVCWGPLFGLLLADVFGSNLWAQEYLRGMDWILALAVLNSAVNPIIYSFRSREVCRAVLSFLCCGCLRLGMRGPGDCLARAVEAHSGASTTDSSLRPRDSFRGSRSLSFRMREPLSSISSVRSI
S1P3 antagonist: S1P3 receptor antagonists, primary screen, cell-based; Sphingosine 1-phosphate receptor 3 (Homo sapiens), Q99500; 0.27% of 170,000 active; inhibition, % at 4.98 µM; AID 485, 2006; CHO S1P3 NFAT-BLA reporter, FRET fluorescence, antagonist mode;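 active means inhibition above the plate cutoff, the mean inhibition of test wells on that plate plus 3 SD, cut at about 28% in these data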;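 further: cells challenged with S1P at its EC80 of 0.8 µM; blue over green emission ratio from cleaved BLA substrate after 4 h stimulation; 0% = S1P-stimulated wells and 100% = unstimulated DMSO-only wells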
S1P4 antagonist: S1P4 receptor antagonists, primary screen, cell-based; S1P4-expressing cells, antagonist mode, reporter read-out; inhibition, % at 4.98 µM; 0.26% of 220,000 active; in the data active means inhibition above about 29%;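 further: 0% = wells stimulated with agonist and 100% = vehicle wells without agonist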
Starred values were filed as active, the others as inactive; · = no result given. Many of the other results were omitted from the sample, so hits are more common in it than they were.

SMILES | L major viab | MDM2 E3 inh | S1P4 agonist | S1P3 antagonist | S1P4 antagonist
CC(C)(C)c1ccc(S(=O)(=O)Nc2ccc(Cc3ccncc3)cc2)cc1 | 88.0* | -6.4 | 1.0 | -2.7 | -28.5
O=C(COC(=O)c1ccccc1OCC(=O)Nc1ccc(Br)cc1)Nc1ccccc1 | 65.1* | 0.2 | 0.2 | -1.5 | -12.1
CCOc1cc(CNCCO)cc(Br)c1OCc1ccc(Cl)cc1Cl | 100.7* | -6.8 | 7.9 | · | -1.2
O=C(Nc1ccccc1)c1cc2ccc3ccccc3c2s1 | · | -6.2 | 0.3 | 10.3 | 0.7
CCN(CC(=O)Nc1ccc2c(c1)OCCO2)Cc1cc(=O)oc2c(C)c(C)ccc12 | 80.9* | -16.6 | -2.2 | 1.4 | -12.0
Cc1sc(NC(=O)c2ccco2)c(C(c2ccc(F)cc2)N2CCN(C)CC2)c1C (stereo unspecified) | 51.4* | 3.9 | -1.7 | -13.5 | 7.2
CC(C)(C)c1ccc(OCCCC(=O)Nc2ccc(S(N)(=O)=O)cc2)cc1 | 73.2* | -14.8 | -1.3 | 0.1 | -16.4
O=c1[nH]ncc(N2CCN(C(c3ccccc3)c3ccccc3)CC2)c1Cl | 92.9* | -17.2 | -1.7 | 0.7 | -10.6
CCOC(=O)C(=CNc1cscc1S(=O)(=O)C(C)C)C(=O)OCC | · | -5.7 | -0.2 | -1.7 | 10.4
O=C(NCCCN1CCOCC1)c1ccc(CSCc2cccc(Cl)c2)o1 | 71.0* | 10.9 | 0.1 | -14.8 | -11.4
CCc1ccc(-c2ccc(C(=O)C(F)(F)F)[nH]2)cc1 | 1.8 | -8.7 | -1.6 | · | -23.4
Cc1ccc(C(=O)Nc2ccc(Cc3ccncc3)cc2)cc1[N+](=O)[O-] | 22.3 | 6.8 | 0.4 | · | -14.3
N#Cc1cccc(-c2cn(S(=O)(=O)c3ccc(Cl)cc3)nc2N)c1 | 3.5 | -14.2 | 0.4 | -23.0 | -34.0
O=C(C1CCCO1)N1CCN(C(c2ccccc2)c2ccccc2)CC1 (stereo unspecified) | 96.4* | -7.7 | 1.9 | -12.7 | -5.3
FC(F)(F)c1nc2ccccc2n2c(-c3ccc(Cl)cc3Cl)nnc12 | 7.5 | -10.3 | -1.4 | · | -0.8
O=C(COC(=O)CCc1nc2ccccc2c(=O)[nH]1)Nc1ccc2c(c1)OCO2 | · | -9.6 | 2.0 | -15.1 | 0.6
COc1ccc(NC2=Nc3ccccc3N3C2=Nc2c(c(C)nn2-c2ccc(C)cc2)C3c2cccnc2)cc1 (stereo unspecified) | 3.3 | -13.8 | -0.1 | · | -5.4
COc1ccc(C2C(C#N)=C(N)Nc3nc4ccccc4n32)cc1 (stereo unspecified) | 64.7* | -1.2 | -0.4 | 4.3 | -15.2
CCC1/C(=N\O)CC(c2ccco2)NC1c1ccco1 (stereo unspecified) | -1.3 | -7.0 | 0.6 | · | -9.5
COc1cccc(Oc2nccc(N(C)C)c2C#N)c1 | 15.6 | -10.8 | -0.1 | 1.3 | 7.0
CC(=O)Nc1ccc(S(=O)(=O)N2CCSC2c2ccccc2Cl)cc1 (stereo unspecified) | 64.0* | 8.4 | -0.1 | -45.1 | -0.8
NS(=O)(=O)c1cccc(NC(=O)CSc2nc3ccccc3c(=O)n2CCCN2CCOCC2)c1 | -8.5 | -8.4 | 0.3 | -32.1 | -28.0
COc1ccc(NS(=O)(=O)c2cccc(C(=O)N/N=C/c3cn(-c4ccccc4)nc3-c3ccccc3)c2)cc1 | · | · | 0.4 | -19.4 | 7.1
COc1ccc(/C=C/CN2CCCC(CCC(=O)NCc3ccc(F)c(F)c3)C2)cc1 (stereo unspecified) | 80.7* | -0.5 | -0.3 | -24.1 | -3.9
Cc1cc2ccccn2c1C(C[N+](=O)[O-])c1ccc(N(C)C)cc1 (stereo unspecified) | 88.6* | -14.9 | 0.8 | 0.7 | -2.3
SMILES | L major viab | MDM2 E3 inh | S1P4 agonist | S1P3 antagonist | S1P4 antagonist
CCOc1ccccc1NC(=S)N1CCC(NC(=O)C(C)(C)C)CC1 | -3.7 | -6.0 | 1.9 | 3.2 | -5.6
O=C(Nc1ccccc1N1CCOCC1)c1ccccc1NS(=O)(=O)c1ccc(F)c(F)c1 | 2.4 | -3.2 | -0.9 | · | 2.7
CSc1cccc(NC(=O)C(C)C)c1 | 7.7 | -11.4 | -0.8 | -11.4 | 1.1
CC(=O)O[C@]1(C(C)=O)CC[C@H]2[C@@H]3C=C(Cl)C4=CC(=O)CC[C@]4(C)[C@H]3CC[C@@]21C | 67.5* | · | -2.5 | -3.7 | 6.2
O=C(O)/C=C/c1ccc2c(-c3ccccc3)onc2c1 | -4.6 | -14.6 | -1.2 | 15.0 | -7.6
CC(=O)Nc1ccc(C(=O)OCC(=O)Nc2c(F)cccc2F)cc1 | · | -6.8 | 1.6 | -4.1 | -1.9
COc1ccc(CCN2C(=O)C3C4CC(C5C(C(=O)N/N=C\c6ccc(Cl)cc6)=NOC45)C3C2=O)cc1OC (stereo unspecified) | -5.8 | -7.5 | -0.8 | · | -4.4
